Screens: PubChem BioAssay, The Scripps Research Institute Molecular Screening Center
OXTR ag = human OXTR agonists, primary screen, fluorescence, CHO-OTR cells, Fluo-8 calcium. AID 2435, 2010. Fluo-8 calcium fluorescence; normalized: DMSO 0%, oxytocin 100%. activation, % at 3 µM. actives 0.32% (n = 320,000);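 active = activation above the mean of all tested compounds plus 3 SD, cutoff set per screening run, cut at about 20% in these data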;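 note: peak over basal fluorescence ratio from a 100 s FLIPR kinetic read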
TRPN1 ag = zebrafish TRPN1 channel agonists, primary screen, cell-based, HEK293, calcium fluorescence; actives 0.18% (n = 220,000); HEK293 zebrafish TRPN1-YFP, Fluo-8 calcium fluorescence; 100% = response to 87 µM carbachol; activation, % at 3 µM; transient receptor potential cation channel N1 (TRPN1/NompC), Danio rerio;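 active = activation above its plate's cutoff, the mean activation of test wells on that plate plus 3 SD, cut at about 19% in these data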
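System: zebrafish TRPN1-YFP in HEK293 cells / Dosing: 3 µM single point / Timing: dye loading 1 h at 37 °C, then 30 min room temperature / Signal: Fluo-8 calcium fluorescence, excitation 470-495 nm, emission 515-575 nm / Read-out basis: percent activation from peak over basal fluorescence ratio, control-normalized / Control set: high carbachol 87 µM, low DMSO alone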
TRPML3 agonist = human TRPML3 channel agonists, primary screen, cell-based, HEK293 TRPML3-YFP, Fluo-8 calcium fluorescence, 3 µM; actives 0.29% (n = 220,000); 100% = the carbachol control signal; Mucolipin-3 (Homo sapiens), Q8TDD5; activation, % at 3 µM;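 active = activation above its plate's cutoff, the mean activation of the plate's test wells plus 3 SD, cut at about 12% in these data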
Target sequence (Q8TDD5 whole entry, looked up): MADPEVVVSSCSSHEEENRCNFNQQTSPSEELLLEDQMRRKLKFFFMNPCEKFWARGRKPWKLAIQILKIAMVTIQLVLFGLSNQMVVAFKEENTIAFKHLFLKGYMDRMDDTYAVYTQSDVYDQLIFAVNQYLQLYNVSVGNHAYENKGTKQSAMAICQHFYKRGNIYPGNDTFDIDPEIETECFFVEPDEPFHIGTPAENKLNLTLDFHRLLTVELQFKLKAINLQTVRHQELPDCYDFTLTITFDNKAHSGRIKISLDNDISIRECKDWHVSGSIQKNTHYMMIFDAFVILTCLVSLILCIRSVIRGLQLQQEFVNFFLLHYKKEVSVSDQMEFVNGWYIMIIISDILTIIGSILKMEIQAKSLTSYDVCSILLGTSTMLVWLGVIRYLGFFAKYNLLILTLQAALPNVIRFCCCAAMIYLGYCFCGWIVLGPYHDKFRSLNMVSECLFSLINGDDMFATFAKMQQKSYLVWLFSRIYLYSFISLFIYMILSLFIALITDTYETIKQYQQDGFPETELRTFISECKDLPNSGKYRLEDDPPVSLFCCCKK
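Material: TRPML3-YFP stable HEK293 cells | Dosing: One concentration, 3 µM nominal, 0.3% DMSO | Timing: 125 s total fluorescence read per well | Technique: Fluo-8 calcium dye fluorescence, ex 470-495, em 515-575 nm | Measure: Percent activation from peak-to-basal fluorescence ratio, scaled between DMSO and carbachol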
OXTR potentiator = human OXTR potentiators, primary screen, fluorescence, CHO-OTR cells, Fluo-8 calcium; actives 0.061% (n = 320,000); AID 2445, 2010; Fluo-8 calcium fluorescence, potentiator mode; 0% = oxytocin EC15, 100% = EC100; Oxytocin receptor (Homo sapiens), P30559; activation, % at 3 µM;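 active = activation above that plate's cutoff, the mean activation of tested compounds plus 3 SD, cut at about 6.6% in these data, passing the limit was not always enough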
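System: human OTR in CHO cells; Also added: sub-maximal oxytocin, roughly EC15; Timing: compound 6 min at room temperature before oxytocin, 100 s read; Technique: Fluo-8 intracellular calcium fluorescence, ex 470-495, em 515-575 nm; Controls: oxytocin EC15 low and EC100 high; Replication: singlicate.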
V1aR counter = agonists of human V1a receptor, primary screen, counter-screen for OXTR agonist project, fluorescence, CHO-V1R cells; AID 2797, 2010; Fluo-8 calcium fluorescence, agonist mode; 0% DMSO, 100% 3 nM vasopressin; actives 0.25% (n = 320,000); activation, % at 3 µM; Vasopressin V1a receptor (Homo sapiens), P37288;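 active = activation above the mean activation of all tested compounds plus 3 SD, per screening run, cut at about 20% in these data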;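 note: signal is peak over basal fluorescence ratio across a 100 second FLIPR read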
Of the large screens only hits and unclear results are named; the others gave an inactive call. Hits are enriched below; roughly 0.55% of the tested compounds scored in any of these assays.

Cc1ccc(NS(=O)(=O)c2ccc(C(=O)N3CC(C)OC(C)C3)cc2)cc1 (configuration not stated)	OXTR ag 41, V1aR counter 37 (no result: TRPN1 ag, TRPML3 agonist)
O=C(c1cc2ccccc2o1)N1CCN(c2ncccn2)CC1	none (no result: TRPN1 ag, TRPML3 agonist)
CC1(C)Cc2cccc(Oc3ccc(S(=O)(=O)N4CCCC4)cn3)c2O1	none
CC1CCCCN1S(=O)(=O)c1ccccc1[N+](=O)[O-] (configuration not stated)	none
COc1cccc2c1C(=O)c1c(O)c3c(c(O)c1C2=O)C[C@@](O)(C(C)=O)C[C@@H]3O[C@H]1C[C@H](N)[C@H](O)[C@H](C)O1	none (no result: OXTR ag, OXTR potentiator, V1aR counter)
CCOc1ccc(NS(=O)(=O)c2ccc(C(=O)N3CCCC(C)C3)cc2)cc1 (configuration not stated)	OXTR ag 47, V1aR counter 39 (no result: TRPN1 ag, TRPML3 agonist)
Cc1onc(-c2ccccc2)c1C(=O)NNC(=S)NC(=O)c1ccc(Cl)cc1Cl	OXTR ag 102, V1aR counter 102
Cc1ccc(C(=O)NNC(=S)NC(=O)c2ccc(Cl)cc2)cc1	OXTR ag 91, TRPN1 ag 143, TRPML3 agonist 83, V1aR counter 81
COc1ccc(NS(=O)(=O)c2cccc(C(=O)NNC(=O)c3ccc(Br)o3)c2)cc1	none (no result: TRPN1 ag, TRPML3 agonist)
Cc1ccc(NC2=NCC(=O)N2CCc2ccccc2)cc1C	none
COC(=O)C(Cc1c[nH]c2ccccc12)NC(=O)C(C)C (configuration not stated)	none
Oc1ccc(C23CCCC2C2(CCCC2)c2ccc(O)cc2O3)c(O)c1 (configuration not stated)	OXTR ag 39, V1aR counter 28 (no result: TRPN1 ag, TRPML3 agonist)
CCCCOC(C)n1cc(F)c(=O)[nH]c1=O (configuration not stated)	none
CN1C(=O)c2cccc3c(N(C)C)ccc(c23)C1=O	OXTR ag 23, V1aR counter 23 (no result: TRPN1 ag, TRPML3 agonist)
CC1CCc2c(C(=O)Nc3ccc(OC(F)(F)F)cc3)csc2C1 (configuration not stated)	none
CCOC(=O)Cn1c(=O)oc2cc(S(=O)(=O)Nc3ccc(F)cc3)ccc21	OXTR ag 36, TRPN1 ag 19, V1aR counter 33
CCCCNC(=O)CSc1nc2cc3c(cc2c(=O)n1CCC(=O)NCCc1ccc(OC)c(OC)c1)OCO3	none
CC1(C)CSC(=NCc2ccccc2)N1C(=O)c1cccc([N+](=O)[O-])c1	TRPN1 ag 40, TRPML3 agonist 15
CSc1ccc(Cn2nnc(C(=O)NCc3ccccc3)c2N)cc1	OXTR ag 36, V1aR counter 36
O=C(Oc1ccc(-c2nnco2)cc1)c1ccc(Br)o1	none (no result: TRPN1 ag, TRPML3 agonist)
Cc1ccc(S(=O)(=O)Nc2ccccc2N2CCCCC2)cc1	none (no result: TRPN1 ag, TRPML3 agonist)
CC1CCN(S(=O)(=O)c2cc(Cl)ccc2Br)CC1	none
Cc1onc(-c2ccccc2)c1C(=O)NNC(=S)NC(=O)c1ccc(Br)cc1	OXTR ag 73, TRPN1 ag 23, V1aR counter 66
CC(=O)OCCn1c2nc(=O)[nH]c(=O)c-2nc2cc(C)c(C)cc21	TRPN1 ag 142, TRPML3 agonist 88 (no result: OXTR ag, OXTR potentiator, V1aR counter)
CCN(c1ccccc1)S(=O)(=O)c1cc2c(cc1C)N(C)CCO2	none (no result: TRPN1 ag, TRPML3 agonist)
COc1ccc(OC)c(/C=C2/Sc3ccccc3C2=O)c1	OXTR ag 24, V1aR counter 28
O=C(c1ccc(S(=O)(=O)Nc2ccccc2)cc1)N1CCCC(C(F)(F)F)C1 (configuration not stated)	OXTR ag 36, V1aR counter 43 (no result: TRPN1 ag, TRPML3 agonist)
CC(=O)OCCn1c(C)[n+](CCOC(C)=O)c2cc(Cl)c(Cl)cc21	none
CNc1ccc2c3c(cccc13)C(=O)N(C)C2=O	OXTR ag 192, V1aR counter 314 (no result: TRPN1 ag, TRPML3 agonist)
Cc1cc(C)n(CCNC(=O)C2CCC(=O)N(Cc3ccc(Cl)cc3)C2)n1 (configuration not stated)	none (no result: TRPN1 ag, TRPML3 agonist)
Cc1ccccc1C(=O)NNC(=S)NC(=O)c1ccc(Cl)cc1Cl	OXTR ag 73, TRPN1 ag 72, TRPML3 agonist 57, V1aR counter 85
CCOC(=O)Cn1c(=O)oc2cc(S(=O)(=O)NCCc3ccc(C)cc3)ccc21	none
COc1ccc(C2CC3(CC(C)(C)NC(SC)=N3)Oc3cc(O)cc(C)c32)cc1 (configuration not stated)	OXTR ag 39, V1aR counter 51
Cc1ccc(Cn2nnc(C(=O)Nc3cc(C)ccc3C)c2N)cc1	OXTR ag 20, V1aR counter 23
Cc1cccc(C(=O)NC(=S)NNC(=O)c2ccccc2Cl)c1	OXTR ag 71, TRPN1 ag 34, TRPML3 agonist 13, V1aR counter 49
COc1ccc(NS(=O)(=O)c2ccc(C(=O)N3CCCCCC3)cc2)cc1	OXTR ag 27, V1aR counter 24 (no result: TRPN1 ag, TRPML3 agonist)
CN(c1ccc(OCC(=O)OCC(=O)Nc2ccccc2)cc1)S(=O)(=O)c1cccs1	none
Cc1ccccc1N(CC(=O)NC1CCCC1)C(=O)c1oc(C(C)(C)C)cc1C	none
CC(=O)[C@]1(O)Cc2c(O)c3c(c(O)c2[C@@H](O[C@H]2C[C@H](N)[C@H](O)[C@H](C)O2)C1)C(=O)c1ccccc1C3=O	OXTR ag 77, V1aR counter 40 (no result: TRPN1 ag, TRPML3 agonist)
CC(OC(=O)CCCN=C1NS(=O)(=O)c2ccccc21)C(=O)c1ccccc1 (configuration not stated)	OXTR ag 36, V1aR counter 34 (no result: TRPN1 ag, TRPML3 agonist)
NC(=O)c1ccc[n+]([C@H]2O[C@@H](COP(=O)([O-])OP(=O)(O)OC[C@H]3O[C@@H](n4cnc5c(N)ncnc54)[C@H](O)[C@@H]3O)[C@H](O)[C@@H]2O)c1	OXTR ag 51, V1aR counter 69 (no result: TRPN1 ag, TRPML3 agonist)
COc1ccc(Cn2nnnc2C(c2ccc(N(C)C)cc2)N2CCC(C(N)=O)CC2)cc1 (configuration not stated)	none
CN1C(=O)c2cccc3c(Cl)ccc(c23)C1=O	none
Cc1onc(-c2ccccc2)c1C(=O)NNC(=S)NC(=O)/C=C/c1ccccc1	OXTR ag 35, V1aR counter 46
CCCn1c(=O)c(C(=O)NNC(=O)c2ccccc2Cl)c(O)c2ccccc21	OXTR ag 40, V1aR counter 30 (no result: TRPN1 ag, TRPML3 agonist)
COc1ccc2[nH]c3c(NCCC4=CCCCC4)ncnc3c2c1	TRPN1 ag 20 (no result: OXTR ag, OXTR potentiator, V1aR counter)
CCC(C)(C(=O)NC1CCCCC1)N(C(=O)Cc1cccs1)c1ccccc1 (configuration not stated)	OXTR ag 23
Cc1ccc(C)c(S(=O)(=O)N2CCN(C(=O)CSC(=S)N3CCCC3)CC2)c1	none (no result: TRPN1 ag, TRPML3 agonist)
